# According to ChEMBL document CHEMBL4387710, “Fragment-Based Discovery of an Apolipoprotein E4 (apoE4) Stabilizer” (J Med Chem, 2019):
# Active and inactive are the calls of the source. No cut-off for these calls is given here.
# Assays:
# [1] = Binding affinity to full-length human recombinant C-terminal FLAG/His-tagged apolipoprotein E3 expressed in HEK293-6E cells by surface plasmon resonance assay
# Homo sapiens [2] = species on record: Homo sapiens; assay: (§1) Binding affinity to human recombinant full-length N-terminal thrombin-recognition site-fused His6-tagged apolipoprotein E4 (1 to 299 residue) F257A/W246R/V269A/L279Q/V287E mutant expressed in Escherichia coli BL21-(DE3)-T1R cells assessed as change in melting temperature at 5 mM incubated for 15 mins by SYPRO orange dye-based thermal shift assay
# Summary of the method: (§2)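 Thermal shift assay: compound added at 5 mM to full-length mutant apoE protein (apoE4 or apoE3). Stabilization is reported as the shift in melting temperature, in degrees.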
# [3] = Binding affinity to N-terminal thrombin-recognition site-fused His6-tagged human apolipoprotein E4 N-terminal domain without leader sequence (1 to 164 residues) expressed in Escherichia coli BL21-(DE3)-T1R cells by 13C-HSQC NMR spectroscopy
# Homo sapiens [4] = species on record: Homo sapiens; assay: Binding affinity to N-terminal thrombin-recognition site-fused His6-tagged human apolipoprotein E4 N-terminal domain without leader sequence (1 to 164 residues) expressed in Escherichia coli BL21-(DE3)-T1R cells assessed as breakdown of DMPG liposomes at 500 uM after 30 mins by dynamic light scattering analysis
# Summary of the method: (§3)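 DMPG liposome breakdown assay: large DMPG liposomes incubated with apoE protein (N-terminal domain, or full-length wild-type from mammalian cells). Breakdown into smaller discoidal complexes is read as a fall in light-scattering intensity. Liposomes alone serve as control. Compound is tested as a dose series covering 15.6 to 500 μM.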
# [5] = Binding affinity to N-terminal thrombin-recognition site-fused His6-tagged human apolipoprotein E4 N-terminal domain without leader sequence (1 to 164 residues) expressed in Escherichia coli BL21-(DE3)-T1R cells by surface plasmon resonance analysis
# [6] = Solubility of the compound in PBS by NMR method; type: physicochemical
# Homo sapiens [7] = species on record: Homo sapiens; assay: as §1, with “E3” for “E4”; summary of the method: as §2
# [8] = Binding affinity to full-length human recombinant C-terminal FLAG/His-tagged apolipoprotein E4 expressed in HEK293-6E cells by surface plasmon resonance assay
# Homo sapiens [9] = species on record: Homo sapiens; assay: Binding affinity to full-length human recombinant C-terminal FLAG/His-tagged apolipoprotein E4 expressed in HEK293-6E cells assessed as breakdown of DMPG liposomes at 500 uM after 30 mins by dynamic light scattering analysis; type: cell-based; summary of the method: as §3
# Homo sapiens [10] = species on record: Homo sapiens; assay: as §1, with “at 1” for “at 5”
# Astrocyte [11] = assay: Antineuroinflammatory activity in human induced pluripotent stem cell-derived astrocytes harboring apolipoprotein E4/4 assessed reduction in TNFalpha/IL-1beta/IFNgamma-stimulated IL-6 secretion preincubated for 1 hr followed by TNFalpha/IL-1beta/IFNgamma stimulation and measured after 24 hrs; type: functional, cell-based
# Astrocyte [12] = assay: Cytotoxicity against human induced pluripotent stem cell-derived astrocytes harboring apolipoprotein E4/4 assessed as effect on cell viability at 12.5 uM to 100 uM preincubated for 1 hr followed by TNFalpha/IL-1beta/IFNgamma stimulation and measured after 24 hrs by CellTiter-Glo luminescent cell viability assay; type: cell-based
# Astrocyte [13] = assay: Antineuroinflammatory activity in human induced pluripotent stem cell-derived astrocytes harboring apolipoprotein E4/4 assessed reduction in TNFalpha/IL-1beta/IFNgamma-stimulated IL-8 secretion preincubated for 1 hr followed by TNFalpha/IL-1beta/IFNgamma stimulation and measured after 24 hrs; type: functional, cell-based
smiles,measurement,setting,value
N=C(N)C1(c2cccc(Cl)c2)CCC1,Kd,[1],890 µM
same,ΔTm,Homo sapiens [2],4 °C
same,Kd,[3],900 µM
same,Activity,Homo sapiens [4],Active
same,Kd,[5],205 µM
same,solubility,[6],≥ 500 µM
same,ΔTm,Homo sapiens [7],0.5 °C
same,Kd,[8],233 µM
same,Activity,Homo sapiens [9],Active
CC(=O)NCc1ccc(-c2cc(Cl)cc(C3(C(=N)N)CCC3)c2)cc1,Kd,[3],20 µM
CC(C)(O)c1ccc(-c2cc(Cl)cc(C3(C(=N)N)CCC3)c2)cc1,Kd,[3],30 µM
CN(C)CCNC(=O)c1ccc(-c2cc(Cl)cc(C3(C(=N)N)CCC3)c2)cc1,ΔTm,Homo sapiens [10],4 °C
same,Kd,[3],< 5 µM
same,Activity,Astrocyte [11],Dose-dependent effect
same,Activity,Astrocyte [12],Non-Toxic
same,Activity,Astrocyte [13],Dose-dependent effect
N=C(N)C1(c2cc(Cl)cc(-c3ccc(CN)cc3)c2)CCC1,Kd,[3],< 5 µM
N=C(N)C1(c2cc(Cl)cc(-c3ccccc3)c2)CCC1,Kd,[3],230 µM
N=C(N)C1(c2cc(Cl)cc(-c3ccc(CO)c(Cl)c3)c2)CCC1,Kd,[3],8 µM
CCNS(=O)(=O)c1ccc(-c2cc(Cl)cc(C3(C(=N)N)CCC3)c2)cc1,Kd,[3],20 µM
